Laboratory results published in ChEMBL document CHEMBL4052682, “Exploitation of Conformational Dynamics in Imparting Selective Inhibition for Related Matrix Metalloproteinases” (ACS Med Chem Lett, 2017).
The source made the active and inactive calls. The rule behind the calls is not given here.

What was measured:
[1] = target: T1, Neutrophil collagenase (Homo sapiens, UniProt P22894); assay: Inhibition of human recombinant MMP-8 catalytic domain (99 to 269 residues) expressed in Escherichia coli using fluorogenic Mca-KPLGL-Dpa-AR-NH2 as substrate by fluorescence spectrophotometric analysis
Procedure, shortened: (§1)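 Ki was determined only for compounds giving more than 50% inhibition in the 10 μM enzyme–substrate screen.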

[2] = target: 72 kDa type IV collagenase (Homo sapiens) (UniProt P08253); assay: Inhibition of human recombinant full length active MMP-2 expressed in mouse cells using fluorogenic MOCAc-Pro-Leu-Gly-Leu-A2pr(Dnp)-Ala-Arg-NH2 as substrate at 10 uM by fluorescence spectrophotometric analysis; format: biochemical
Procedure, shortened: (§2)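 Single-concentration screen: compounds were incubated at 10 μM with each MMP and its substrate, and percent inhibition was measured.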

[3] = target: T2, Matrilysin (Homo sapiens) (UniProt P09237); assay: Inhibition of human recombinant active MMP-7 expressed in Escherichia coli using fluorogenic MOCAc-Pro-Leu-Gly-Leu-A2pr(Dnp)-Ala-Arg-NH2 as substrate at 10 uM by fluorescence spectrophotometric analysis; procedure, shortened: as §2
T2 sequence (whole entry): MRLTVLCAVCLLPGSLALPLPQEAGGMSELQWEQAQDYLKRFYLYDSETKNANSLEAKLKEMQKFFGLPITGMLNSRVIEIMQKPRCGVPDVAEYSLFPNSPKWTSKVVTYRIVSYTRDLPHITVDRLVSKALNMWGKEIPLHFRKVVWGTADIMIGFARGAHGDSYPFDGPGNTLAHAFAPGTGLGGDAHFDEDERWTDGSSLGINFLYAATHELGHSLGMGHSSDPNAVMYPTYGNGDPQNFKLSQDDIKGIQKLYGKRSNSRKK

[4] = target: Matrix metalloproteinase-14 (Homo sapiens) (UniProt P50281); assay: Inhibition of human recombinant MMP-14 catalytic domain (89 to 265 residues) expressed in Escherichia coli using fluorogenic MOCAc-Pro-Leu-Gly-Leu-A2pr(Dnp)-Ala-Arg-NH2 as substrate at 10 uM by fluorescence spectrophotometric analysis; procedure, shortened: as §2
[5] = target: Matrix metalloproteinase-9 (Homo sapiens) (UniProt P14780); assay: Inhibition of human recombinant MMP-9 catalytic domain (107 to 449 residues) expressed in Escherichia coli using fluorogenic MOCAc-Pro-Leu-Gly-Leu-A2pr(Dnp)-Ala-Arg-NH2 as substrate at 10 uM by fluorescence spectrophotometric analysis; procedure, shortened: as §2
[6] = target: Matrix metalloproteinase-14 (Homo sapiens) (UniProt P50281); assay: Inhibition of human recombinant MMP-14 catalytic domain ([…]) using fluorogenic MOCAc-Pro-Leu-Gly-Leu-A2pr(Dnp)-Ala-Arg-NH2 as substrate at 10 uM by fluorescence spectrophotometric analysis relative to control; procedure, shortened: as §2
[7] = target: T3, Collagenase 3 (Homo sapiens, UniProt P45452); assay: Inhibition of human recombinant MMP-13 catalytic domain (104 to 274 residues) expressed in Escherichia coli using fluorogenic Mca-KPLGL-Dpa-AR-NH2 as substrate at 10 uM by fluorescence spectrophotometric analysis relative to control; procedure, shortened: as §2
[8] = target: T3, Collagenase 3; assay: Inhibition of human recombinant MMP-13 catalytic domain (104 to 274 residues) expressed in Escherichia coli using fluorogenic Mca-KPLGL-Dpa-AR-NH2 as substrate by fluorescence spectrophotometric analysis; procedure, shortened: as §1
[9] = target: T4, Interstitial collagenase (Homo sapiens) (UniProt P03956); assay: Inhibition of human recombinant MMP-1 catalytic domain (100 to 268 residues) expressed in Escherichia coli using fluorogenic Mca-KPLGL-Dpa-AR-NH2 as substrate at 10 uM by fluorescence spectrophotometric analysis; procedure, shortened: as §2
T4 sequence (whole entry): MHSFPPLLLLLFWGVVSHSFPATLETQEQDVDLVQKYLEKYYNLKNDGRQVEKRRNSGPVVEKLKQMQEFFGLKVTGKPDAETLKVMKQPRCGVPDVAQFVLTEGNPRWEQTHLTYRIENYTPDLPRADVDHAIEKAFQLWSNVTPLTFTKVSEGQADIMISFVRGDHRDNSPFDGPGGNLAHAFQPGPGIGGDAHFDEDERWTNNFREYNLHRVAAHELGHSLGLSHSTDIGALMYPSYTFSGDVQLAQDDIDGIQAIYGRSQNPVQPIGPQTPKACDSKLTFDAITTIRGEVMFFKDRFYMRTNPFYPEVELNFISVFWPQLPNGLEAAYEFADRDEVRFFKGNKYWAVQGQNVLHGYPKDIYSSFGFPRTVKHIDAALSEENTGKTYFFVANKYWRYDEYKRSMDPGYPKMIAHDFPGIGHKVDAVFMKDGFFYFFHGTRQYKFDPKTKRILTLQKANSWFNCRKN

[10] = target: MMP-8 (neutrophil collagenase) (Homo sapiens, UniProt P22894); assay: (§3) Inhibition of human recombinant MMP-8 catalytic domain (99 to 269 residues) expressed in Escherichia coli using fluorogenic Mca-KPLGL-Dpa-AR-NH2 as substrate at 10 uM by fluorescence spectrophotometric analysis relative to control; details: probe Mca-KPLGL-Dpa-AR-NH2 (fluorogenic)
[11] = target: Stromelysin-1 (Homo sapiens) (UniProt P08254); assay: Inhibition of human recombinant MMP-3 catalytic domain expressed in Escherichia coli using fluorogenic MOCAc-Arg-Pro-Lys-Pro-Val-Glu-Nva-Trp-Arg-Lys(Dnp)-NH2 as substrate at 10 uM by fluorescence spectrophotometric analysis; procedure, shortened: as §2
[12] = target: Matrix metalloproteinase-14 (Homo sapiens) (UniProt P50281); assay: Inhibition of human recombinant MMP-14 catalytic domain ([…]) using fluorogenic MOCAc-Pro-Leu-Gly-Leu-A2pr(Dnp)-Ala-Arg-NH2 as substrate at 50 uM by fluorescence spectrophotometric analysis relative to control
[13] = target: T1, Neutrophil collagenase; assay: as §3; details: 10 µM
[14] = AUC (0 to infinity) in CD-1 mouse at 10 mg/kg, po by UPLC analysis; format: ADME, organism-based; parameters: dose 10 mg/kg, time infinity, route oral; details: in vivo
[15] = Volume of distribution in CD-1 mouse at 1 mg/kg, iv administered as single dose by UPLC analysis; format: ADME, organism-based; details: in vivo
Procedure, shortened: (§4)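 Mouse pharmacokinetics after a single 1 mg/kg intravenous dose. Three mice were sampled per time point and plasma concentration–time curves were built. Plasma levels were read at 2 min and at 24 h. AUC0-∞, clearance (also expressed as a percentage of hepatic blood flow), volume of distribution and elimination half-life were derived from the curves.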

[16] = Plasma concentration in CD-1 mouse at 1 mg/kg, iv administered as single dose after 2 mins by UPLC analysis; format: ADME, organism-based; procedure, shortened: as §4
[17] = Cmax in CD-1 mouse at 10 mg/kg, po after 6 hrs by UPLC analysis; format: ADME, organism-based; parameters: dose 10 mg/kg, route oral; details: in vivo
Procedure, shortened: (§5)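 Mouse pharmacokinetics after a single 10 mg/kg oral dose. Three mice were sampled per time point, out to 48 h, and plasma concentration–time curves were built. Cmax and its time, elimination half-life and AUC0-∞ were derived. Absolute oral bioavailability came from the oral AUC relative to the intravenous (1 mg/kg) AUC, after dose adjustment.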

[18] = Plasma concentration in CD-1 mouse at 1 mg/kg, iv administered as single dose after 24 hrs by UPLC analysis; format: ADME, organism-based; procedure, shortened: as §4
[19] = Oral bioavailability in CD-1 mouse at 10 mg/kg by UPLC analysis; format: ADME, organism-based; details: in vivo; procedure, shortened: as §5
[20] = tested on: Mus musculus; assay: Clearance in CD-1 mouse at 1 mg/kg, iv administered as single dose by UPLC analysis relative to hepatic blood flow; format: ADME, organism-based; details: in vivo; procedure, shortened: as §4
[21] = tested on: Mus musculus; assay: Time at which plasma concentration stays above human recombinant MMP-13 Ki level in CD-1 mouse at 1 mg/kg, iv administered as single dose by UPLC analysis
[22] = Elimination half life in CD-1 mouse at 1 mg/kg, iv administered as single dose by UPLC analysis; format: ADME, organism-based; details: in vivo, read-out: beta t1/2 (converted); procedure, shortened: as §4
[23] = Elimination half life in CD-1 mouse at 10 mg/kg, po by UPLC analysis; format: ADME, organism-based; details: in vivo, read-out: beta t1/2 (converted); procedure, shortened: as §5
[24] = Clearance in CD-1 mouse at 1 mg/kg, iv administered as single dose by UPLC analysis; format: ADME, organism-based; details: in vivo; procedure, shortened: as §4
[25] = AUC (0 to infinity) in CD-1 mouse at 1 mg/kg, iv administered as single dose by UPLC analysis; format: ADME, organism-based; parameters: dose 1 mg/kg, time infinity, route intravenous; details: in vivo; procedure, shortened: as §4
[26] = Plasma concentration in CD-1 mouse at 10 mg/kg, po after 48 hrs by UPLC analysis; details: in vivo

Chain of 72 kDa type IV collagenase (Homo sapiens) (P08253 110-660 limits assumed): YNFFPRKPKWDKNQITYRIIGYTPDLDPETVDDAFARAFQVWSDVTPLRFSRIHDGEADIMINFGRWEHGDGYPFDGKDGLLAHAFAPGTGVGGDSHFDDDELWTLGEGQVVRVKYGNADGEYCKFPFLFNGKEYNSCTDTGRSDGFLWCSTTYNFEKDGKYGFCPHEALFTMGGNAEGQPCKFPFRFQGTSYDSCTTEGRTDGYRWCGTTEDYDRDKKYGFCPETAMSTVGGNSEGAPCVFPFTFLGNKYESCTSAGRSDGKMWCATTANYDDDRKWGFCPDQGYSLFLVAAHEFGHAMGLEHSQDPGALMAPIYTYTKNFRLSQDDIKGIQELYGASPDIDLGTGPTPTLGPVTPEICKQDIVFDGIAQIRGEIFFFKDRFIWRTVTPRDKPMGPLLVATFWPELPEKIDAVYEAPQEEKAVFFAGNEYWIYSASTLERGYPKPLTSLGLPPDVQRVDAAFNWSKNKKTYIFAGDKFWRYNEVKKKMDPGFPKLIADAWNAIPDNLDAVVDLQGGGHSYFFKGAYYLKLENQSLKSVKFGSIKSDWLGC
Chain of Stromelysin-1 (Homo sapiens) (P08254 100-477 limits assumed): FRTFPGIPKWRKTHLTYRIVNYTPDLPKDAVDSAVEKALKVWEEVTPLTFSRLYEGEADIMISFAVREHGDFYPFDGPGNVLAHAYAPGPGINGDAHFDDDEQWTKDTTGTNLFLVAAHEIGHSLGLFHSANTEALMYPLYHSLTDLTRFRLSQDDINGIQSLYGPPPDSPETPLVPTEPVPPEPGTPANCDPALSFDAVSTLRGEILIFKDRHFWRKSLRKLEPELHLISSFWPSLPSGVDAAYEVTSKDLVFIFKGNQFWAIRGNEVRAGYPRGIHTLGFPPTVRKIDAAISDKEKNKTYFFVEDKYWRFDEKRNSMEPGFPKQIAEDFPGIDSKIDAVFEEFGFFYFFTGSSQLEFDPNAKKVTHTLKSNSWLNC
T1 sequence (P22894 whole entry, the tested form may be a part): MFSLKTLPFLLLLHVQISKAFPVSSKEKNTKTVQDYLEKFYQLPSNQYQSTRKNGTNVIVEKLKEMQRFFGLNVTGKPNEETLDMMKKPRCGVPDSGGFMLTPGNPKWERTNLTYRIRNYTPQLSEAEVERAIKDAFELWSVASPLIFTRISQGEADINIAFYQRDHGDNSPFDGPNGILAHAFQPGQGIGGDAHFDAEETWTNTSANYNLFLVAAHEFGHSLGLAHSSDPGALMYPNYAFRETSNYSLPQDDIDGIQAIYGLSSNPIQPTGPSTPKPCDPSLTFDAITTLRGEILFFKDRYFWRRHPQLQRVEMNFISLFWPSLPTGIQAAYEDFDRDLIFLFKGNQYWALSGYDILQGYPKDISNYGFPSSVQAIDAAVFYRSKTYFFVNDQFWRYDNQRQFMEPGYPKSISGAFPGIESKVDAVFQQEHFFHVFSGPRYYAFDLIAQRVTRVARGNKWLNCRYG
Chain of MMP-8 (neutrophil collagenase) (P22894 whole entry, the tested form may be a part): as above
Chain of Matrix metalloproteinase-9 (Homo sapiens) (P14780 whole entry, the tested form may be a part): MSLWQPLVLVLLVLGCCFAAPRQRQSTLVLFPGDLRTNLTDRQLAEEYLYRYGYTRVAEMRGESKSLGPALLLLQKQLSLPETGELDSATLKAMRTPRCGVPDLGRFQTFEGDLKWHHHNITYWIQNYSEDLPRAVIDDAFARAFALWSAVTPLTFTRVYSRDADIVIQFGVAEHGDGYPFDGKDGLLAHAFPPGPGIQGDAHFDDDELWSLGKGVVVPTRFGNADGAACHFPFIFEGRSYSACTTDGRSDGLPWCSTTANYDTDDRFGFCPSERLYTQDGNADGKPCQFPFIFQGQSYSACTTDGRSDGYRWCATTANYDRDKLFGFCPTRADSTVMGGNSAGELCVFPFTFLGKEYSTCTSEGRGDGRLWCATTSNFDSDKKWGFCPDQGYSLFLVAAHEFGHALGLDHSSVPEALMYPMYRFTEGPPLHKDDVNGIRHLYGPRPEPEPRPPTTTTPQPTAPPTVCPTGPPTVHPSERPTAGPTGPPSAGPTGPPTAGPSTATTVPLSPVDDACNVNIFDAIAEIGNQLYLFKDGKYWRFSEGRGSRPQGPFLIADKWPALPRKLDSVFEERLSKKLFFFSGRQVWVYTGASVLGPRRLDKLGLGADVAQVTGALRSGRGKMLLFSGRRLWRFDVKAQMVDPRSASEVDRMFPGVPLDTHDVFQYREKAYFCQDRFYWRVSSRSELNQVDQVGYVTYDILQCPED

SMILES	Ki [1] [nM]	inhibition [2]	inhibition [3]	inhibition [4]	inhibition [5]	inhibition [6] [%]	inhibition [7]	Ki [8] [nM]	inhibition [9]	inhibition at 10 µM [10] [%]	inhibition [11]	inhibition (INH) [13]	also measured
O=C1COc2ccc(CNC(=O)c3nc4sc5c(c4c(=O)[nH]3)CCCCCC5)cc2N1	0.71	inactive	inactive	inactive	inactive	14	> 50%	0.59	inactive	> 50	inactive	–	–
O=C1COc2ccc(CNC(=O)c3nc4scc(CCc5ccccc5)c4c(=O)[nH]3)cc2N1	6500	inactive	inactive	inactive	inactive	4	> 50%	190	inactive	> 50	inactive	–	–
O=C1COc2ccc(CNC(=O)c3nc4sc(C5CCCCC5)cc4c(=O)[nH]3)cc2N1	3.3	inactive	inactive	inactive	inactive	–	> 50%	24.5	inactive	> 50	inactive	–	inhibition [12]: 57%
O=C1COc2ccc(CNC(=O)c3nc4scc(-c5ccc(C(F)(F)F)cc5)c4c(=O)[nH]3)cc2N1	8500	inactive	inactive	inactive	inactive	1	> 50%	36	inactive	> 50	inactive	–	AUC(0-inf) [14]: 6.92 µM·h; Vd [15]: 1 L/kg; concentration at 2 min [16]: 4.4 µM; Cmax [17]: 400 nM; concentration at 24 h [18]: 62 nM; bioavailability [19]: 4.7%; CL [20]: 3%; Time [21]: 24 h; half-life [22]: 318 min; half-life [23]: 1050 min; clearance [24]: 2.2 mL/min/kg; AUC(0-inf) [25]: 14.8 µM·h; Plasma concentration at 48 h [26]: 42 nM
O=C1COc2ccc(CNC(=O)c3nc4scc(C5CCCCC5)c4c(=O)[nH]3)cc2N1	19	inactive	inactive	inactive	inactive	14	> 50%	0.47	inactive	> 50	inactive	–	–

More lines, main results first:

Ki [1] [nM]	inhibition [2]	inhibition [3]	inhibition [4]	inhibition [5]	inhibition [6] [%]	inhibition [7]	Ki [8] [nM]	inhibition [9]	inhibition at 10 µM [10] [%]	inhibition [11]	inhibition (INH) [13]	SMILES	also measured
–	–	–	–	–	–	Active	–	–	–	–	Not Active	O=C1COc2ccc(CNC(=O)c3cc(-c4ccsc4)n[nH]3)cc2N1	–
–	–	–	–	–	–	Active	–	–	–	–	Not Active	O=C1COc2ccc(CNC(=O)c3cc(-c4cccc5ccccc45)n[nH]3)cc2N1	–
–	–	–	–	–	–	Active	–	–	–	–	Not Active	O=C1COc2ccc(CNC(=O)c3cc(-c4ccccc4)n[nH]3)cc2N1	–
